The record followed here is ChEMBL document CHEMBL4393718, “Synthesis, biological evaluation and computational study of novel isoniazid containing 4H-Pyrimido[2,1-b]benzothiazoles derivatives” (2019).

What all share (type): functional
Assay [1] relates to Micrococcus luteus. The assay is described as follows: Antimicrobial activity against Micrococcus luteus MTCC 11948 incubated for 24 hrs by well diffusion method. The method, boiled down: (§1)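 Well diffusion assay on nutrient agar plates. The read-out is the mean inhibition zone diameter in mm.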
Background: A growth-free zone around the sample is the usual read-out of agar diffusion tests.

Assay [2] deals with Bacillus cereus. In words: Activity index, ratio of IZ for test compound to IZ for streptomycin for antimicrobial activity against Bacillus cereus MTCC 8558 incubated for 24 hrs by well diffusion method. In a few lines:
(§2)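 Well diffusion on nutrient agar plates. The activity index is the mean inhibition zone of the derivative divided by the inhibition zone of the standard antibiotic.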

For assay [3], the system named is Escherichia coli. In words: Antimicrobial activity against Escherichia coli MTCC 1610 incubated for 24 hrs by well diffusion method. In a few lines:
as §1

Assay [4] deals with Mycobacterium tuberculosis. In words: Antitubercular activity against Mycobacterium tuberculosis H37Rv incubated for 42 days by Lowensteine-Jensen method.
Assay [5] has as its system Micrococcus luteus. The assay is described as follows: Activity index, ratio of IZ for test compound to IZ for streptomycin for antimicrobial activity against Micrococcus luteus MTCC 11948 incubated for 24 hrs by well diffusion method. The method, boiled down:
as §2

In assay [6] the test system is Escherichia coli. The assay is described as follows: Activity index, ratio of IZ for test compound to IZ for streptomycin for antimicrobial activity against Escherichia coli MTCC 1610 incubated for 24 hrs by well diffusion method. In a few lines: as §2
Assay [7] relates to Bacillus cereus. In words: Antimicrobial activity against Bacillus cereus MTCC 8558 incubated for 24 hrs by well diffusion method. In a few lines: as §1
Assay [8] concerns Mycobacterium tuberculosis. The assay is described as follows: Antitubercular activity against Mycobacterium tuberculosis H37Rv assessed as reduction in viable colony forming unit at 1000 ug/ml incubated for 42 days by Lowensteine-Jensen method relative to control. The method, boiled down:
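H37Rv cultured on Lowenstein-Jensen medium with compound or untreated control; colony forming units counted on the L-J medium. Percent inhibition = (Cc − Ct)/Cc × 100, where c is control and t is test.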

Assay [9] has as its system Klebsiella aerogenes. In words: Activity index, ratio of IZ for test compound to IZ for streptomycin for antimicrobial activity against Enterobacter aerogenes MTCC 8558 incubated for 24 hrs by well diffusion method. The method, boiled down: as §2
Assay [10] relates to Klebsiella aerogenes. The assay is described as follows: Antimicrobial activity against Enterobacter aerogenes MTCC 8558 incubated for 24 hrs by well diffusion method. The method, boiled down:
as §1

The test system of assay [11] is Mycobacterium tuberculosis. The assay is described as follows: Antitubercular activity against Mycobacterium tuberculosis H37Rv assessed as viable colony forming unit at 1000 ug/ml incubated for 42 days by Lowensteine-Jensen method (reference value: 123 CFU).

Each structure is given as a SMILES string. Converted amounts (≈) assume the structure as drawn.

Consider `CCOc1ccc2c(c1)SC1=NC(C)=C(C(=O)NNC(=O)c3ccncc3)C(c3ccccn3)N12` (stereo unspecified), for which the “inhibition zone (IZ)” value worked out at 23 mm in [1], 13 mm in assay [3], 18 mm in assay [7] and 25 mm in assay [10]. The Activity_index in assay [2] was found to be 0.75; in [5], 0.958; in assay [6] it was 0.542; in [9] it was 1.042. The same compound yielded an MIC in assay [4] of 62.5 µg/mL (≈ 128 µM). Also, the inhibition at 1000 µg/mL in assay [8] was 63.4%. The Activity in assay [11] was found to be 45 CFU.
As for `CC1=C(C(=O)NNC(=O)c2ccncc2)C(c2ccccn2)N2C(=N1)Sc1cc(C)ccc12` (stereo unspecified), the “inhibition zone (IZ)” value in assay [1] is given as 19 mm; in [3] it was 21 mm; in assay [7] it was 19 mm; in assay [10], 15 mm. The Activity_index in assay [2] is reported as 0.792; in [5] it was 0.792; in assay [6], 0.875; in assay [9] it was 0.625. The compound also came in with an MIC in assay [4] of 500 µg/mL (≈ 1100 µM). For the same compound, in assay [8], the inhibition at 1000 µg/mL was 54.5%. The Activity in assay [11] worked out at 56 CFU.
`CC1=C(C(=O)NNC(=O)c2ccncc2)C(c2ccccn2)N2C(=N1)Sc1cccc(C)c12` (stereo unspecified): the “inhibition zone (IZ)” value in assay [1] was 23 mm; in [3], 17 mm; in assay [7] it was 23 mm; in assay [10] it was 23 mm. Moreover, the Activity_index in assay [2] stood at 0.958; in assay [5] it was 0.958; in [6], 0.708; in [9], 0.958. The same compound came in with an MIC in assay [4] of 1000 µg/mL (≈ 2190 µM). In addition, the inhibition at 1000 µg/mL in assay [8] worked out at 47.1%. The Activity in assay [11] was determined as 65 CFU.
For the compound `CC1=C(C(=O)NNC(=O)c2ccncc2)C(c2ccccn2)N2C(=N1)Sc1cc(C)c(C)cc12` (stereo unspecified), the “inhibition zone (IZ)” value in assay [1] came to 19 mm; in assay [3], 15 mm; in [7], 19 mm; in assay [10], 19 mm. Also, the Activity_index is 0.792 in assay [2], 0.792 in assay [5], 0.625 in assay [6] and 0.792 in [9]. In addition, the MIC in assay [4] was 12.5 µg/mL (≈ 26.6 µM). For the same compound, the inhibition at 1000 µg/mL in [8] stood at 82.1%. Besides, the Activity in assay [11] worked out at 22 CFU.
As for `CC1=C(C(=O)NNC(=O)c2ccncc2)C(c2ccccn2)N2C(=N1)Sc1cc([N+](=O)[O-])ccc12` (stereo unspecified), the “inhibition zone (IZ)” value in assay [1] amounted to 14 mm; in assay [3], 16 mm; in assay [7], 24 mm; in assay [10] it was 17 mm. In addition, the Activity_index in assay [2] was determined as 1; in assay [5] it was 0.583; in assay [6], 0.667; in [9], 0.708. Moreover, the MIC in assay [4] was determined as 250 µg/mL (≈ 513 µM). For the same compound, the inhibition at 1000 µg/mL in [8] is 56.9%. In addition, the Activity in assay [11] turned out to be 53 CFU.
Take `CC1=C(C(=O)NNC(=O)c2ccncc2)C(c2ccccn2)N2C(=N1)Sc1cc(Cl)ccc12` (stereo unspecified): the “inhibition zone (IZ)” value in assay [1] was determined as 16 mm; in [3] it was 18 mm; in assay [7] it was 17 mm; in assay [10] it was 16 mm. Further, the Activity_index is listed as 0.708 in assay [2], 0.667 in assay [5], 0.75 in [6] and 0.667 in [9]. In addition, in assay [4], the MIC turned out to be 125 µg/mL (≈ 262 µM). Further, the inhibition at 1000 µg/mL in [8] was found to be 71.5%. In addition, the Activity in [11] was 35 CFU.
For `CC1=C(C(=O)NNC(=O)c2ccncc2)C(c2ccccn2)N2C(=N1)Sc1cc(Br)ccc12` (stereo unspecified), the “inhibition zone (IZ)” value in assay [1] was 15 mm; in assay [3] it was 19 mm; in [7], 18 mm; in assay [10] it was 20 mm. The Activity_index in assay [2] is 0.75; in assay [5] it was 0.625; in assay [6], 0.792; in assay [9] it was 0.833. This compound registered an MIC in assay [4] of 62.5 µg/mL (≈ 120 µM). In [8], the inhibition at 1000 µg/mL is 73.2%. The Activity in assay [11] is listed as 33 CFU.
As to `COc1cccc2c1N1C(=NC(C)=C(C(=O)NNC(=O)c3ccncc3)C1c1ccccn1)S2` (stereo unspecified), the “inhibition zone (IZ)” value in [1] turned out to be 17 mm; in assay [3], 17 mm; in assay [7], 26 mm; in [10], 23 mm. The Activity_index in assay [2] is recorded as 1.083; in [5] it was 0.708; in assay [6], 0.708; in assay [9], 0.958. This compound also showed an MIC in assay [4] of 125 µg/mL (≈ 265 µM). Further, the inhibition at 1000 µg/mL in assay [8] stood at 50.4%. In addition, in assay [11], the Activity came to 61 CFU.
As for `CC1=C(C(=O)NNC(=O)c2ccncc2)C(c2ccccn2)N2C(=N1)Sc1cc(OC(F)(F)F)ccc12` (stereo unspecified), the “inhibition zone (IZ)” value in assay [1] stood at 18 mm; in [3], 19 mm; in assay [7], 19 mm; in [10], 22 mm. Moreover, the Activity_index in assay [2] is on record as 0.792; in [5], 0.75; in assay [6], 0.792; in assay [9], 0.917. The compound further came in with an MIC in assay [4] of 6.25 µg/mL (≈ 11.9 µM). Moreover, the inhibition at 1000 µg/mL in assay [8] was determined as 79.7%. Besides, the Activity in [11] worked out at 25 CFU.
Take `CC1=C(C(=O)NNC(=O)c2ccncc2)C(c2ccccn2)N2C(=N1)Sc1cccc(Cl)c12` (stereo unspecified): the “inhibition zone (IZ)” value turned out to be 17 mm in assay [1], 22 mm in assay [3], 16 mm in [7] and 18 mm in assay [10]. Moreover, the Activity_index in assay [2] is on record as 0.667; in assay [5] it was 0.708; in [6], 0.917; in assay [9], 0.75. The lowest concentration to inhibit growth in [4] (MIC) was 50 µg/mL (≈ 105 µM). The inhibition at 1000 µg/mL in assay [8] came to 81.3%. In assay [11], the Activity was found to be 23 CFU.
Consider `CC1=C(C(=O)NNC(=O)c2ccncc2)C(c2ccccn2)N2C(=N1)Sc1ccccc12` (stereo unspecified), for which the “inhibition zone (IZ)” value in assay [1] was 20 mm; in assay [3], 13 mm; in assay [7], 22 mm; in [10] it was 19 mm. Moreover, the Activity_index in assay [2] is reported as 0.917; in [5], 0.833; in assay [6] it was 0.542; in assay [9], 0.792. In assay [4], this compound registered an MIC of 125 µg/mL (≈ 282 µM). In addition, in assay [8], the inhibition at 1000 µg/mL turned out to be 69.9%. For the same compound, the Activity in assay [11] is recorded as 37 CFU.
With `CC1=C(C(=O)NNC(=O)c2ccncc2)C(c2ccccn2)N2C(=N1)Sc1cc(F)ccc12` (stereo unspecified), the “inhibition zone (IZ)” value was found to be 19 mm in assay [1], 24 mm in assay [3], 12 mm in [7] and 19 mm in assay [10]. In addition, the Activity_index came to 0.5 in assay [2], 0.792 in assay [5], 1 in [6] and 0.792 in [9]. This compound showed an MIC in assay [4] of 25 µg/mL (≈ 54.3 µM). For the same compound, in [8], the inhibition at 1000 µg/mL worked out at 80.5%. In assay [11], the Activity was found to be 24 CFU.
In the case of `COc1ccc2c(c1)SC1=NC(C)=C(C(=O)NNC(=O)c3ccncc3)C(c3ccccn3)N12` (stereo unspecified), the “inhibition zone (IZ)” value in assay [1] is recorded as 22 mm; in assay [3], 15 mm; in assay [7], 15 mm; in assay [10] it was 22 mm. The Activity_index turned out to be 0.625 in assay [2], 0.917 in assay [5], 0.625 in [6] and 0.917 in assay [9]. For the same compound, the minimum inhibitory concentration (MIC) in assay [4] turned out to be 500 µg/mL (≈ 1060 µM). In addition, the inhibition at 1000 µg/mL in assay [8] came out at 49.6%. The Activity in assay [11] turned out to be 62 CFU.
For the compound `CC1=C(C(=O)NNC(=O)c2ccncc2)C(c2ccccn2)N2C(=N1)Sc1cc(O)ccc12` (stereo unspecified), the “inhibition zone (IZ)” value in assay [1] was determined as 16 mm; in assay [3] it was 24 mm; in assay [7], 24 mm; in assay [10] it was 20 mm. For the same compound, the Activity_index in assay [2] was determined as 1; in assay [5], 0.667; in [6] it was 1; in assay [9], 0.833. In assay [4], this compound showed an MIC of 100 µg/mL (≈ 218 µM). Besides, the inhibition at 1000 µg/mL in assay [8] was determined as 68.3%. In addition, the Activity in assay [11] came out at 39 CFU.
For the compound `NNC(=O)c1ccncc1` [ISONIAZID], the MIC in [4] is 0.2 µg/mL (≈ 1.46 µM). Also, the inhibition at 1000 µg/mL in assay [8] turned out to be 99.2%. In [11], the Activity amounted to 1 CFU.
On to `CN[C@@H]1[C@H](O[C@H]2[C@H](O[C@H]3[C@H](O)[C@@H](O)[C@H](N=C(N)N)[C@@H](O)[C@@H]3N=C(N)N)O[C@@H](C)[C@]2(O)C=O)O[C@@H](CO)[C@H](O)[C@H]1O` [STREPTOMYCIN], for which the “inhibition zone (IZ)” value in [1], in [3], in assay [7] and in assay [10] was 24 mm throughout.

What is called MIC is the lowest concentration that inhibits growth of the organism. Higher therefore signals weaker potency. Broadly, the inhibition is the drop in the measured response relative to a control, in per cent.
